In ChEMBL document CHEMBL4364256, “Design, synthesis and biological evaluation of antimicrobial diarylimine and -amine compounds targeting the interaction between the bacterial NusB and NusE proteins” (Eur J Med Chem, 2019):
In brackets after ≈: the same amount, converted by molar mass.

What was measured:
Streptococcus pyogenes = assay: Antimicrobial activity against Streptococcus pyogenes ATCC 19615 incubated for 20 hrs by microdilution method; assay type: functional; details: ATCC 19615, 20 h
Method in brief: (§1)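 Broth microdilution MIC testing done following CLSI guidelines.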

[1] = system: Enterococcus casseliflavus; assay: Antimicrobial activity against Enterococcus casseliflavus ATCC 25788 incubated for 20 hrs by microdilution method; assay type: functional; details: ATCC 25788, 20 h; method in brief: as §1
Streptococcus pneumoniae = assay: Antimicrobial activity against Streptococcus pneumoniae ATCC 49619 incubated for 20 hrs by microdilution method; assay type: functional; details: ATCC 49619, 20 h; method in brief: as §1
Staphylococcus aureus [2] = assay: Antimicrobial activity against Staphylococcus aureus USA300/ST8 incubated for 20 hrs by microdilution method; details: USA300 ST8, 20 h
Staphylococcus aureus [3] = assay: Antimicrobial activity against CA-methicillin-resistant Staphylococcus aureus W4 ST338 incubated for 20 hrs by microdilution method; assay type: functional; details: W4 ST338, 20 h
Method in brief: (§2)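 MIC determined by microdilution following Clinical & Laboratory Standards Institute (CLSI) guidelines, read in µg/mL, against a panel of hospital- and community-acquired MRSA strains.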

[4] = system: Staphylococcus epidermidis; assay: Antimicrobial activity against Staphylococcus epidermidis ATCC 12228 incubated for 20 hrs by microdilution method; assay type: functional; details: ATCC 12228, 20 h; method in brief: as §1
Staphylococcus aureus [5] = assay: microbe, parasite or virus in culture; details: ATCC 29213, 20 h
Staphylococcus aureus [6] = assay: Antimicrobial activity against Staphylococcus aureus ST22 11B086169 incubated for 20 hrs by microdilution method; assay type: functional; details: ST22 11B086169, 20 h; method in brief: as §2
[7] = Antimicrobial activity against Staphylococcus saprophyticus ATCC 15305 incubated for 20 hrs by microdilution method; assay type: functional, Staphylococcus saprophyticus subsp. saprophyticus; details: ATCC 15305, 20 h; method in brief: as §1
Acinetobacter baumannii = assay: Antimicrobial activity against Acinetobacter baumannii ATCC 19606 incubated for 20 hrs by microdilution method; assay type: functional; details: ATCC 19606 = CIP 70.34 = JCM 6841, 20 h; method in brief: as §1
Staphylococcus aureus [8] = assay: Antimicrobial activity against Staphylococcus aureus ATCC BAA43 incubated for 20 hrs by microdilution method; assay type: functional; details: ATCC BAA43, 20 h; method in brief: as §2
Staphylococcus aureus [9] = assay: Antimicrobial activity against CA-methicillin-resistant Staphylococcus aureus W48 ST217 incubated for 20 hrs by microdilution method; details: W48 ST217, 20 h
Staphylococcus aureus [10] = assay: Antimicrobial activity against CA-methicillin-resistant Staphylococcus aureus W47 ST30 incubated for 20 hrs by microdilution method; assay type: functional; details: W47 ST30, 20 h; method in brief: as §2
Staphylococcus aureus [11] = assay: Antimicrobial activity against Staphylococcus aureus HA W231 ST45 incubated for 20 hrs by microdilution method; assay type: functional; details: HA W231 ST45, 20 h; method in brief: as §2
[12] = microbe, parasite or virus in culture; details: Enterobacter cloacae, ATCC 13047, 20 h
Staphylococcus aureus [13] = assay: Antimicrobial activity against Staphylococcus aureus ATCC BAA44 incubated for 20 hrs by microdilution method; assay type: functional; details: ATCC BAA44, 20 h; method in brief: as §2
Enterococcus faecium = assay: Antimicrobial activity against Enterococcus faecium ATCC 19433 incubated for 20 hrs by microdilution method; assay type: functional; details: ATCC 19433, 20 h; method in brief: as §1
Staphylococcus aureus [14] = assay: Antimicrobial activity against Staphylococcus aureus ST239 incubated for 20 hrs by microdilution method; assay type: functional; details: CN79, 20 h; method in brief: as §2
Staphylococcus aureus [15] = assay: Antimicrobial activity against Staphylococcus aureus HA W235 ST5 incubated for 20 hrs by microdilution method; assay type: functional; details: HA W235 ST5, 20 h; method in brief: as §2
Staphylococcus aureus [16] = assay: Antimicrobial activity against CA-methicillin-resistant Staphylococcus aureus W45 ST59 incubated for 20 hrs by microdilution method; details: W45 ST59, 20 h
Streptococcus agalactiae = assay: Antimicrobial activity against Streptococcus agalactiae ATCC 12386 incubated for 20 hrs by microdilution method; assay type: functional; details: ATCC 12386, 20 h; method in brief: as §1
Staphylococcus aureus [17] = assay: microbe, parasite or virus in culture; details: ATCC 25923, 20 h
Pseudomonas aeruginosa = assay: Antimicrobial activity against Pseudomonas aeruginosa ATCC 27853 incubated for 20 hrs by microdilution method; assay type: functional; details: ATCC 27853, 20 h; method in brief: as §1
Staphylococcus aureus [18] = assay: Antimicrobial activity against CA-methicillin-resistant Staphylococcus aureus W46 ST59 incubated for 20 hrs by microdilution method; details: W46 ST59, 20 h
[19] = Cytotoxicity against human A549 cells assessed as reduction in cell viability after 48 to 72 hrs by MTT assay; assay type: cell-based
Bacillus subtilis = assay: Inhibition of N-terminal LgBiT-fused Bacillus subtilis NusB expressed in Escherichia coli BL21(DE3)pLysS interaction with C- terminal SmBiT-fused Bacillus subtilis NusE expressed in Escherichia coli BL21(DE3)pLysS at 100 uM preincubated for 10 mins followed by NusE addition and measured after 10 mins by nano-glo luciferase assay relative to control
Method in brief: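 NusB and NusE were mixed 1:1 at 1 µM in PBS, with compound at 100 µM. The read-out was percent inhibition of the NusB-NusE interaction.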

[20] = Therapeutic index, ratio of CC50 for human HaCaT cells to 1/2 times MIC for Staphylococcus aureus ATCC 25923; assay type: toxicity; details: read-out: TI
[21] = Therapeutic index, ratio of CC50 for human A549 cells to 1/2 times MIC for Staphylococcus aureus ATCC 25923; assay type: toxicity; details: read-out: TI
[22] = Cytotoxicity against human HaCaT cells assessed as reduction in cell viability after 48 to 72 hrs by MTT assay; assay type: cell-based

Row | SMILES | MIC (Streptococcus pneumoniae) | MIC (Staphylococcus aureus [5]) | MIC (Acinetobacter baumannii) | MIC [12] | MIC (Enterococcus faecium) | MIC (Staphylococcus aureus [17]) | MIC (Pseudomonas aeruginosa) | inhibition (Bacillus subtilis) | MIC (Streptococcus pyogenes) | MIC [1] | MIC (Staphylococcus aureus [2]) | MIC (Staphylococcus aureus [3]) | MIC [4] | MIC (Staphylococcus aureus [6]) | MIC [7] | MIC (Staphylococcus aureus [8]) | CC50 [19] | selectivity ratio [20] | selectivity ratio [21] | CC50 [22] | also measured
1 | Cc1onc(-c2ccccc2)c1C(=O)N[C@@H]1C(=O)N2[C@@H]1SC(C)(C)[C@@H]2C(=O)O [OXACILLIN] | 2 µg/mL (≈ 4.98 µM) | 0.25 µg/mL (≈ 0.623 µM) | > 256 µg/mL | > 256 µg/mL | 16 µg/mL (≈ 39.9 µM) | 0.5 to 1 µg/mL (≈ 1.25 to 2.49 µM) | > 256 µg/mL | – | 0.0625 µg/mL (≈ 0.156 µM) | 32 µg/mL (≈ 79.7 µM) | 32 µg/mL (≈ 79.7 µM) | 0.5 µg/mL (≈ 1.25 µM) | 0.25 µg/mL (≈ 0.623 µM) | 64 µg/mL (≈ 159 µM) | 1 µg/mL (≈ 2.49 µM) | > 256 µg/mL | – | – | – | – | MIC (Staphylococcus aureus [9]): 64 µg/mL (≈ 159 µM); MIC (Staphylococcus aureus [10]): 4 µg/mL (≈ 9.96 µM); MIC (Staphylococcus aureus [11]): 4 µg/mL (≈ 9.96 µM); MIC (Staphylococcus aureus [13]): > 256 µg/mL; MIC (Staphylococcus aureus [14]): > 256 µg/mL; MIC (Staphylococcus aureus [15]): > 256 µg/mL; MIC (Staphylococcus aureus [16]): 8 µg/mL (≈ 19.9 µM); MIC (Streptococcus agalactiae): 0.5 µg/mL (≈ 1.25 µM); MIC (Staphylococcus aureus [18]): 8 µg/mL (≈ 19.9 µM)
2 | CC(C)(C)c1ccc(NCc2cc([N+](=O)[O-])ccc2O)cc1 | 4 to 8 µg/mL (≈ 13.3 to 26.6 µM) | 4 µg/mL (≈ 13.3 µM) | > 256 µg/mL | > 256 µg/mL | > 256 µg/mL | 2 µg/mL (≈ 6.66 µM) | > 256 µg/mL | 10.8% | 16 µg/mL (≈ 53.3 µM) | 32 µg/mL (≈ 107 µM) | 4 µg/mL (≈ 13.3 µM) | 4 µg/mL (≈ 13.3 µM) | 4 µg/mL (≈ 13.3 µM) | 4 µg/mL (≈ 13.3 µM) | 8 µg/mL (≈ 26.6 µM) | 4 µg/mL (≈ 13.3 µM) | 37.2 µM | 12 | 11 | 38.9 µM | MIC (Staphylococcus aureus [9]): 8 µg/mL (≈ 26.6 µM); MIC (Staphylococcus aureus [10]): 4 µg/mL (≈ 13.3 µM); MIC (Staphylococcus aureus [11]): 4 µg/mL (≈ 13.3 µM); MIC (Staphylococcus aureus [13]): 4 µg/mL (≈ 13.3 µM); MIC (Staphylococcus aureus [14]): 4 µg/mL (≈ 13.3 µM); MIC (Staphylococcus aureus [15]): 4 µg/mL (≈ 13.3 µM); MIC (Staphylococcus aureus [16]): 4 µg/mL (≈ 13.3 µM); MIC (Streptococcus agalactiae): 16 µg/mL (≈ 53.3 µM); MIC (Staphylococcus aureus [18]): 4 µg/mL (≈ 13.3 µM)
3 | O=[N+]([O-])c1ccc(O)c(/C=N/c2ccccc2Cl)c1 | 64 µg/mL (≈ 231 µM) | 16 µg/mL (≈ 57.8 µM) | 256 µg/mL (≈ 925 µM) | > 256 µg/mL | > 256 µg/mL | 2 µg/mL (≈ 7.23 µM) | > 256 µg/mL | 45.7% | – | – | – | – | – | – | – | – | 432 µM | 96 | 119 | 347 µM | –

Now from value to molecule, other results behind:

Row | MIC (Streptococcus pneumoniae) | MIC (Staphylococcus aureus [5]) | MIC (Acinetobacter baumannii) | MIC [12] | MIC (Enterococcus faecium) | MIC (Staphylococcus aureus [17]) | MIC (Pseudomonas aeruginosa) | inhibition (Bacillus subtilis) | SMILES | MIC (Streptococcus pyogenes) | MIC [1] | MIC (Staphylococcus aureus [2]) | MIC (Staphylococcus aureus [3]) | MIC [4] | MIC (Staphylococcus aureus [6]) | MIC [7] | MIC (Staphylococcus aureus [8]) | CC50 [19] | selectivity ratio [20] | selectivity ratio [21] | CC50 [22] | also measured
4 | 64 µg/mL (≈ 231 µM) | 16 µg/mL (≈ 57.8 µM) | 256 µg/mL (≈ 925 µM) | > 256 µg/mL | > 256 µg/mL | 2 µg/mL (≈ 7.23 µM) | > 256 µg/mL | 66.5% | O=[N+]([O-])c1ccc(O)c(/C=N/c2cccc(Cl)c2)c1 | – | – | – | – | – | – | – | – | 274 µM | 69 | 76 | 250 µM | –
5 | 256 µg/mL (≈ 876 µM) | 4 µg/mL (≈ 13.7 µM) | > 256 µg/mL | > 256 µg/mL | 32 µg/mL (≈ 110 µM) | 2 µg/mL (≈ 6.85 µM) | > 256 µg/mL | 50.6% | C#Cc1cccc(NCc2cc(Cl)cc(Cl)c2O)c1 | – | – | – | – | – | – | – | – | 112 µM | 32 | 33 | 108 µM | –
